Results on five molecules are retold here after ChEMBL document CHEMBL4196210, “Depsipeptides Featuring a Neutral P1 Are Potent Inhibitors of Kallikrein-Related Peptidase 6 with On-Target Cellular Activity” (J Med Chem, 2018).

The term IC50 denotes the midpoint of a concentration-inhibition curve. Usually half-life stands for how long it takes for the measured level to halve. Broadly, the Ki is a measure of affinity in units of concentration, obtained from inhibition or displacement. A lower Ki goes with tighter binding.

The target in data set [1] is T1, Kallikrein-6 (Homo sapiens, UniProt Q92876). Put plainly: Inhibition of KLK6 in human FaDu cells assessed as reduction in cell proliferation at 300 nM incubated for 48 hrs by BrdU incorporation assay. It is filed as cell-based. An outline of the steps: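 FaDu cells treated daily for 48 h. Proliferation read as BrdU incorporation; average of 5 independent experiments ± standard deviation.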

Data set [2] relates to Detroit 562. Put plainly: Effect on cell proliferation of human Detroit 562 cells at 100 to 500 nM incubated for 48 hrs by BrdU incorporation assay. Conditions: detroit 562, 48 h, 0.5 µM. The data set is classed as ADME, cell-based. (Uptake of a labelled nucleoside into DNA is a usual measure of proliferation.)
The target of data set [3] is Kallikrein-5 (Homo sapiens) (UniProt Q9Y337). Put plainly: Binding affinity to KLK5 in human VCAP cells conditioned medium at 50 uM pre-incubated for 30 mins by activity-based probe based in-gel fluorescence assay. The data set is classed as cell-based.
The test system of data set [4] is Detroit 562. In words: Effect on EMT switch in human Detroit 562 cells at 100 to 500 nM incubated for 48 hrs. Conditions: detroit 562, 48 h, 0.5 µM. It is filed as ADME, cell-based.
Data set [5] has as its system CAL-27. In words: Effect on cell proliferation of human CAL27 cells at 100 to 500 nM incubated for 48 hrs by BrdU incorporation assay. It is filed as ADME, cell-based. Conditions: cal-27, 48 h, 0.5 µM.
The test system of data set [6] is CAL-27. Put plainly: Effect on EMT switch in human CAL27 cells at 100 to 500 nM incubated for 48 hrs. It is filed as ADME, cell-based. Conditions: cal-27, 48 h, 0.5 µM.
For data set [7], the target named is T2, Kallikrein-7 (Homo sapiens, UniProt P49862). Put plainly: Inhibition of KLK7 (unknown origin) expressed in Pichia pastoris pre-incubated for 10 mins before Leu-Leu-Val-Tyr-AMC substrate addition and measured after 30 mins by fluorescence based assay. The gist of the method: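 KLK7 at 33 nM final in 100 mM phosphate, 0.01% Tween-20, pH 8.5, with inhibitor (1:3 dilutions) or 2% DMSO for 10 min at rt. Reaction started with Leu-Leu-Val-Tyr-AMC at 500 µM final. Fluorescence (ex 380/em 460) read every 60 s for 30 min. Triplicates.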
Target sequence in this assay (P49862 whole entry): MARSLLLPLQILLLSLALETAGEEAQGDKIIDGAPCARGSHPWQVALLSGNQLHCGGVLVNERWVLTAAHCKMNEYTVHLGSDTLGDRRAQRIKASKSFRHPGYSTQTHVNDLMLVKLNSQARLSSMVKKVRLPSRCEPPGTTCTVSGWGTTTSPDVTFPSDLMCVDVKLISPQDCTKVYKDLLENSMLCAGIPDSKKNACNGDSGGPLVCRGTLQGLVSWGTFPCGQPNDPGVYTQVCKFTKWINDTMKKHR

The target of another data set is T3, Kallikrein-14 (Homo sapiens, UniProt Q9P0G3).
T3 sequence (Q9P0G3 whole entry): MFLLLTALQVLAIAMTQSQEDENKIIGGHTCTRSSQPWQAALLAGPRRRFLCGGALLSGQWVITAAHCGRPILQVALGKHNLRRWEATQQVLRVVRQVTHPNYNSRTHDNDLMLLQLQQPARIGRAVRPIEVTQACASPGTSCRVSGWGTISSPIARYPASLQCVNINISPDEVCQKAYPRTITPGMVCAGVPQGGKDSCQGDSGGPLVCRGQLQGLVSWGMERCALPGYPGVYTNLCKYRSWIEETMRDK
Put plainly: Inhibition of KLK14 (unknown origin) expressed in Pichia pastoris pre-incubated for 10 mins before Boc-ValProArg-AMC substrate addition and measured after 30 mins by fluorescence based assay.

Data set [8] concerns the target T4, Kallikrein-4 (Homo sapiens, UniProt Q9Y5K2). Put plainly: Binding affinity to recombinant KLK4 (unknown origin) at 50 uM pre-incubated with conditioned medium for 30 mins by activity-based probe based in-gel fluorescence assay.
Another data set has as its target T5, Kallikrein-8 (Homo sapiens, UniProt O60259).
T5 sequence (O60259 whole entry): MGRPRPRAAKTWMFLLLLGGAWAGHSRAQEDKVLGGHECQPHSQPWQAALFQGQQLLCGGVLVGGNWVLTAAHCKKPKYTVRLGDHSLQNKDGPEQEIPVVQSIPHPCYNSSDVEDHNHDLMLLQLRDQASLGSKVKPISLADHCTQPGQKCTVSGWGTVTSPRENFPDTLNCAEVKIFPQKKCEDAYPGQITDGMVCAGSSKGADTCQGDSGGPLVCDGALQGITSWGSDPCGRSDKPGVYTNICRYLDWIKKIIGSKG
Put plainly: Inhibition of KLK8 (unknown origin) expressed in Pichia pastoris pre-incubated for 10 mins before Boc-ValProArg-AMC substrate addition and measured after 30 mins by fluorescence based assay.

Data set [9] concerns the target T6, Trypsin (Homo sapiens, UniProt P07477+P07478+P35030). Put plainly: Inhibition of trypsin (unknown origin) pre-incubated for 30 mins before N-Boc-FSR-AMC substrate addition and measured after 30 mins. The data set is classed as protein assay.
Data set [10] in a line: Stability in DMEM supplemented with 10% (v/v) fetal bovine serum at 10 uM at 37 degC assessed as half life by HPLC-MS method. It is filed as physicochemical. The note with it: cattle, DMEM with 10% (v/v) fetal bovine serum. The gist of the method: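 Compound at 10 µM (0.2% DMSO) in DMEM with 10% FBS, 2 mM L-glutamine and 1% penicillin/streptomycin, plus 10 µM triazole internal standard, held at 37 °C. Sampled hourly to 10 h, then at 24 h, by HPLC-MS in SIM mode for parent and hydrolysis product.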

The target of a further data set is T7, Kallikrein-5 (Homo sapiens, UniProt Q9Y337).
T7 sequence (Q9Y337 whole entry): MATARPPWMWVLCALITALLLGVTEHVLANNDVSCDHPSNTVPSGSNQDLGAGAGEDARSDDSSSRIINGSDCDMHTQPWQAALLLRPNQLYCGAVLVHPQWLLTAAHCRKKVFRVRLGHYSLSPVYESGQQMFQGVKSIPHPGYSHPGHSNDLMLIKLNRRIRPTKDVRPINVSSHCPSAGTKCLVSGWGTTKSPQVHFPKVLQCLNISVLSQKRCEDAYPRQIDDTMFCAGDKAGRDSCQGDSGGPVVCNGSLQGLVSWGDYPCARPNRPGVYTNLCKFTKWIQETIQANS
In words: Inhibition of KLK5 (unknown origin) expressed in Pichia pastoris pre-incubated for 10 mins before Boc-ValProArg-AMC substrate addition and measured after 30 mins by fluorescence based assay.

For data set [11], the target named is T6, Trypsin. Put plainly: Binding affinity to recombinant trypsin (unknown origin) at 50 uM pre-incubated with conditioned medium for 30 mins by activity-based probe based in-gel fluorescence assay. The data set is classed as protein assay.
Data set [12] addresses T8, Prostate-specific antigen (Homo sapiens) (UniProt P07288).
T8 sequence (whole entry): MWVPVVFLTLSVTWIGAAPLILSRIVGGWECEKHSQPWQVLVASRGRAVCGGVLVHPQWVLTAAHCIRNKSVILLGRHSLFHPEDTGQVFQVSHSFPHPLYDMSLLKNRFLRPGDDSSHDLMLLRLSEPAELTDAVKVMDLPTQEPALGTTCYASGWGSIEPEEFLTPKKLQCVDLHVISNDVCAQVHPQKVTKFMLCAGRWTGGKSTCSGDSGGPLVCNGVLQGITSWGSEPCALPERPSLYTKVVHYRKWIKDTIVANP
In words: Binding affinity to KLK3 in human LNCAP cells conditioned medium at 50 uM pre-incubated for 30 mins by activity-based probe based in-gel fluorescence assay. The data set is classed as cell-based.

Data set [13] addresses T2, Kallikrein-7. In words: Binding affinity to recombinant KLK7 (unknown origin) at 50 uM pre-incubated with conditioned medium for 30 mins by activity-based probe based in-gel fluorescence assay.
Target sequence in this assay (P49862 30-253 limits assumed): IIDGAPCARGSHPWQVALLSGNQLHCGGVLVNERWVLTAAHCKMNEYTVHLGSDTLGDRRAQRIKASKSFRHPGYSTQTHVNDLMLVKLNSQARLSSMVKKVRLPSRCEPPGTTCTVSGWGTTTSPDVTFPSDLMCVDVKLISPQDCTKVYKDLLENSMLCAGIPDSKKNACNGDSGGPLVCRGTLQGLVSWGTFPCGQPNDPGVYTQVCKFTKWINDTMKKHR
For another data set, the target named is T9, Kallikrein-13 (Homo sapiens, UniProt Q9UKR3).
T9 sequence (Q9UKR3 whole entry): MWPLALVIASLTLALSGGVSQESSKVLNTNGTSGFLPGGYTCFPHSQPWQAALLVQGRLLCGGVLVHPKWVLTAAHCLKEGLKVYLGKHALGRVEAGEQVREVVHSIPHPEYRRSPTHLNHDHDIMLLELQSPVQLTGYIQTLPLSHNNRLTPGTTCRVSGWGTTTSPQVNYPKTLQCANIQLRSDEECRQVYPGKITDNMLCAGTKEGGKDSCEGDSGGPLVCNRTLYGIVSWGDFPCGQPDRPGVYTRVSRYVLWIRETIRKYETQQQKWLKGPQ
In words: Inhibition of KLK13 (unknown origin) expressed in Pichia pastoris pre-incubated for 10 mins before Boc-ValProArg-AMC substrate addition and measured after 30 mins by fluorescence based assay.

The target of data set [14] is T4, Kallikrein-4. In words: Inhibition of N-terminal FLAG-tagged and C-terminal His tagged pro-KLK4 (unknown origin) expressed in Escherichia coli in presence of thermolysin pre-incubated for 10 mins before Boc-FSR-AMC substrate addition and measured after 20 mins by fluorescence based assay.
In data set [15] the target is T1, Kallikrein-6. In words: Inhibition of recombinant human KLK6 assessed as Kinact/Ki ratio using Boc-QAR-AMC substrate.
For data set [16], the target named is T1, Kallikrein-6. Put plainly: Inhibition of human KLK6 expressed in baculovirus/insect cell line system using Abz-KLRSSKQ-EDDnp substrate.

Each structure is given as a SMILES string. Activity calls are given as the source filed them. The rule behind the calls is not given here. Where only a bound is given, the exact number is not on record here.

T4 sequence (Q9Y5K2 whole entry): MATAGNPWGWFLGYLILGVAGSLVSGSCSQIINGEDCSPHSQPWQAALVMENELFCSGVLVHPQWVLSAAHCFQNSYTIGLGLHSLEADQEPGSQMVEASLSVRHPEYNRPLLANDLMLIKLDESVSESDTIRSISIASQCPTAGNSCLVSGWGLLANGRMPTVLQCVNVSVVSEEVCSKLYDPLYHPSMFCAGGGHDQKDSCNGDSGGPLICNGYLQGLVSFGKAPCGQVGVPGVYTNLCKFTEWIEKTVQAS

`Cc1nn(-c2ccccc2)c(C)c1NC(=O)COC(=O)Nc1c(C)[nH]c2ccccc12`: the outcome on Kallikrein-6 [1] was inactive.
For `Cc1nn(-c2ccccc2)c(C)c1NC(=O)COC(=O)Cc1c(C)[nH]c2ccccc12`, the Activity entry in the data set with Detroit 562 [2], in the data set on Detroit 562 [4], in the data set with CAL-27 [5] and in the data set on CAL-27 [6] was “Non-Toxic” in each case. The outcome (in data set [3]; at Kallikrein-4 [8]; on Trypsin [11]; in [12]; at Kallikrein-7 [13]) was inactive. Also, the IC50 at Kallikrein-7 [7] was 73 µM; against Kallikrein-14, 10.3 µM; against Kallikrein-8, above 10 µM; at Trypsin [9], 21 µM; against Kallikrein-5, 1.1 µM; against Kallikrein-13, above 10 µM. The IC50 at Kallikrein-4 [14] was above 200 µM. The half-life at 10 µM in [10] was 4.22 h.
Regarding `Cc1nn(-c2ccccc2)c(C)c1NC(=O)COC(=O)Cc1c(C)[nH]c2cc(C(=N)N)ccc12`, the IC50 was above 0.5 µM against Kallikrein-7 [7]; 0.008 µM against Kallikrein-14; 0.21 µM against Kallikrein-8; below 0.001 µM at Trypsin [9]; 0.13 µM against Kallikrein-5; above 0.5 µM against Kallikrein-13. In addition, the half-life at 10 µM in [10] was 1.32 h.
`O=C(Oc1cc(Cl)ccc1Cl)c1cc2cc(Cl)ccc2oc1=O`: at Kallikrein-6 [15], the Ratio came out at 131 M⁻¹ s⁻¹.
In turn, `CC(C)C[C@H](NC(=O)[C@H](CCCNC(=N)N)NC(=O)c1ccc(Cl)cc1)C(N)=O` gave a Ki at Kallikrein-6 [16] of 1.5 µM.
